Laboratory results: ChEMBL document CHEMBL4342523, “Discovery and Development of S6821 and S7958 as Potent TAS2R8 Antagonists” (J Med Chem, 2020)
pEC50: −log10 of the molar value. Values belong to the molecule of their own block, whether it stands above or below them. Active and inactive are the calls of the source. The calls are words filed in the database; no cut-off is given here.

Experiments:
[1] = target: T1, Taste receptor type 2 member 1 (Homo sapiens) (UniProt Q9NYW7); test: Antagonist activity at recombinant human TAS2R1 transiently expressed in HEK293T co-expressing Galpha16gust44 assessed as inhibition of picric acid-induced intracellular calcium level by measuring remaining activity at 25 uM by fluo-4AM dye based FLIPR assay relative to control; type: functional, cell-based
T1 sequence (whole entry): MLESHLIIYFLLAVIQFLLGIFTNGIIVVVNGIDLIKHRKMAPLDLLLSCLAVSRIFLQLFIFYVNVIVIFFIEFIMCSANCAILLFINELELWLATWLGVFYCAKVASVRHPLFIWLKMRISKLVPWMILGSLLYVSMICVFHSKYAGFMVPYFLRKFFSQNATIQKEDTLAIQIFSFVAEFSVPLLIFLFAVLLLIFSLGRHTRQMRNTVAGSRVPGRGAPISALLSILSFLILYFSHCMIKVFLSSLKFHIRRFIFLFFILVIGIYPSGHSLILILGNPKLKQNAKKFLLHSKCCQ

[2] = target: Taste receptor type 2 member 9 (Homo sapiens) (UniProt Q9NYW1); test: Antagonist activity at recombinant human TAS2R9 transiently expressed in HEK293T co-expressing Galpha16gust44 assessed as inhibition of ofloxacin-induced intracellular calcium level by measuring remaining activity at 25 uM by fluo-4AM dye based FLIPR assay relative to control; type: functional, cell-based
Taste receptor type 2 member 9 (Homo sapiens), sequence (Q9NYW1 whole entry): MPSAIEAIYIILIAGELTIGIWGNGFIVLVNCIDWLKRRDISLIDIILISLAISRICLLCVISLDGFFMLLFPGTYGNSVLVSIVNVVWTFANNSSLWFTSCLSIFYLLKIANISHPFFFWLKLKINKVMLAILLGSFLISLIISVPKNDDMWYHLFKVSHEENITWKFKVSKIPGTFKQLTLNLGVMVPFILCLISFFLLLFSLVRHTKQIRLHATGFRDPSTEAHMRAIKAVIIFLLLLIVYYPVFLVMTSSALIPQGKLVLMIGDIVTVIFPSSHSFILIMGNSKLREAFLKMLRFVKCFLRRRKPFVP

[3] = target: Taste receptor type 2 member 43 (Homo sapiens) (UniProt P59537); test: Antagonist activity at recombinant human TAS2R43 transiently expressed in HEK293T co-expressing Galpha16gust44 assessed as inhibition of aristolochic acid-induced intracellular calcium level by measuring remaining activity at 25 uM by fluo-4AM dye based FLIPR assay relative to control; type: functional, cell-based
Taste receptor type 2 member 43 (Homo sapiens), sequence (P59537 whole entry): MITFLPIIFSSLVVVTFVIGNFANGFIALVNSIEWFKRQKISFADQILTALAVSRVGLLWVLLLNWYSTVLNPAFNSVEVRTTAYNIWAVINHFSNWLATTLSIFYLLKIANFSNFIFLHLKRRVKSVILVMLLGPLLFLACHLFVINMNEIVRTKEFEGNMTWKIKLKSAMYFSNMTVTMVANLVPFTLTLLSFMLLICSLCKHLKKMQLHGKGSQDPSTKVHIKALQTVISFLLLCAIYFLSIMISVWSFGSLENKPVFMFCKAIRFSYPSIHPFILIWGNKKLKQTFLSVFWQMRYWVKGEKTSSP

[4] = target: Taste receptor type 2 member 31 (Homo sapiens) (UniProt P59538); test: Antagonist activity at recombinant human TAS2R31 transiently expressed in HEK293T co-expressing Galpha16gust44 assessed as inhibition of aristolochic acid-induced intracellular calcium level by measuring remaining activity at 25 uM by fluo-4AM dye based FLIPR assay relative to control; type: functional, cell-based
Taste receptor type 2 member 31 (Homo sapiens), sequence (P59538 whole entry): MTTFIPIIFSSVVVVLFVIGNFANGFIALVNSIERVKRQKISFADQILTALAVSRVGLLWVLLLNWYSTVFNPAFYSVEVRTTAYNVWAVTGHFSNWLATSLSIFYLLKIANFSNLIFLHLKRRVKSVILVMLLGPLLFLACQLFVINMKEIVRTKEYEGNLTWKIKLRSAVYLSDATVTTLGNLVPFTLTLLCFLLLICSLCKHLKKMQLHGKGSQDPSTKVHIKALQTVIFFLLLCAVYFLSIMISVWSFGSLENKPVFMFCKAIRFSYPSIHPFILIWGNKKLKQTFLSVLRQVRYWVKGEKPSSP

[5] = target: Taste receptor type 2 member 50 (Homo sapiens) (UniProt P59544); test: Antagonist activity at recombinant human TAS2R50 transiently expressed in HEK293T co-expressing Galpha16gust44 assessed as inhibition of andrographolide-induced intracellular calcium level by measuring remaining activity at 25 uM by fluo-4AM dye based FLIPR assay relative to control; type: functional, cell-based
Taste receptor type 2 member 50 (Homo sapiens), sequence (P59544 whole entry): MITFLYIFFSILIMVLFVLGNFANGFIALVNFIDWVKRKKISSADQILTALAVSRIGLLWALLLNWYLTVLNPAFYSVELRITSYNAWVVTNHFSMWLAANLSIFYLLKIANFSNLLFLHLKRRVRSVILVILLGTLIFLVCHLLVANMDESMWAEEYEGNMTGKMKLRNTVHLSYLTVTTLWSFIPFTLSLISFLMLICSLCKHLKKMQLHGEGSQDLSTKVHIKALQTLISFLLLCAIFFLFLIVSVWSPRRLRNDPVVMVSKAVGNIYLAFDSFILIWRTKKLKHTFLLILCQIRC

[6] = Stability of the compound in pH 5 buffer assessed as parent compound remaining measured after 24 hrs at room temperature; type: physicochemical; settings: read-out: Stability
[7] = Stability of the compound in pH 6 buffer assessed as parent compound remaining measured after 60 mins at 124 degC; type: physicochemical; settings: read-out: Stability
[8] = Stability of the compound in pH 7.1 buffer assessed as parent compound remaining measured after 24 hrs at room temperature; type: physicochemical; settings: read-out: Stability
[9] = target: Taste receptor type 2 member 1 (Homo sapiens, UniProt Q9NYW7); test: Agonist activity at TAS2R1 (unknown origin) by stably expressed cell-based assay
[10] = target: Taste receptor type 2 member 14 (Homo sapiens, UniProt Q9NYV8); test: Agonist activity at TAS2R14 (unknown origin) by stably expressed cell-based assay
[11] = target: T2, Taste receptor type 2 member 8 (Homo sapiens) (UniProt Q9NYW2); test: Reversible antagonist activity at recombinant human TAS2R8 assessed as recovery of suppression of andrographolide-induced intracellular calcium level at 1 uM preincubated for 60 secs followed by andrographolide addition measured after 5 mins washout period using Fura-2AM dye by cell-based fluorescent microscopic analysis; type: functional
T2 sequence (whole entry): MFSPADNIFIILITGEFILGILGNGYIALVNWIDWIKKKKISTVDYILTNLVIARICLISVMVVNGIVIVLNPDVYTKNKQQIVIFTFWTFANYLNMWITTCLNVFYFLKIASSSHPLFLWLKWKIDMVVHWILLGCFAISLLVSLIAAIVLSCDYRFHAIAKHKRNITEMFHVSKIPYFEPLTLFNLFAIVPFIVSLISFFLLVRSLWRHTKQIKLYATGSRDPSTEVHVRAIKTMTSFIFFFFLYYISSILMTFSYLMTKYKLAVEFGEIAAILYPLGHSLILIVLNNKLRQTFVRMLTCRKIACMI
Method in brief: (§1)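 TAS2R8 stable cells grown overnight on Matrigel-coated coverslips, loaded with 3 μg/mL Fura-2AM 1 h at RT in HBSS; ratiometric imaging under continuous HBSS perfusion with 100 μM andrographolide. Inhibitor 1 μM applied 60 s before and during agonist; 5 min HBSS washout between applications; only cells with initial ΔF/F > 0.5 analysed; mean and per-cell peak responses, 136 cells, 3 experiments.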

[12] = Stability of the compound in pH 2.8 buffer assessed as parent compound remaining measured after 24 hrs at room temperature; type: physicochemical; settings: read-out: Stability
[13] = Stability of the compound in pH 6.5 buffer assessed as parent compound remaining measured after 30 secs at 140 degC; type: physicochemical; settings: read-out: Stability
[14] = Stability of the compound in pH 9.3 buffer assessed as parent compound remaining measured after 24 hrs at room temperature; type: physicochemical; settings: read-out: Stability
Homo sapiens = test: In vivo agonist activity at TAS2R14 in human assessed as induction of intrinsic bitterness up to 150 uM in presence of low sodium buffer by 15-point bitterness scale based assay; type: functional, organism-based
Method in brief: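 Human sensory test: trained external panelists, no food or drink except water ≥1 h before; compound from ethanol stock, final ethanol 0.1% (matched in blanks), in low sodium phosphate buffer pH 7.1 (0.3 mM KCl, 0.5 mM Na2HPO4, 0.175 mM KH2PO4); bitterness rated on 1–15 scale, 15 panelists × 2 replicates, Tukey's test (α = 0.05).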

[15] = Maternal toxicity in po dosed Sprague-Dawley rat assessed as effect on embryo and fetal development administered via gavage during gestation period; type: ADME, organism-based; settings: female, in vivo
[16] = Chronic toxicity in po dosed Sprague-Dawley rat administered daily for 90 days; type: organism-based; settings: in vivo
[17] = target: T1, Taste receptor type 2 member 1 (Homo sapiens); test: Agonist activity at TAS2R1 (unknown origin) at 25 uM by transiently expressed cell-based assay
[18] = target: T3, Taste receptor type 2 member 14 (Homo sapiens) (UniProt Q9NYV8); test: Agonist activity at TAS2R14 (unknown origin) at 25 uM by transiently expressed cell-based assay
T3 sequence (whole entry): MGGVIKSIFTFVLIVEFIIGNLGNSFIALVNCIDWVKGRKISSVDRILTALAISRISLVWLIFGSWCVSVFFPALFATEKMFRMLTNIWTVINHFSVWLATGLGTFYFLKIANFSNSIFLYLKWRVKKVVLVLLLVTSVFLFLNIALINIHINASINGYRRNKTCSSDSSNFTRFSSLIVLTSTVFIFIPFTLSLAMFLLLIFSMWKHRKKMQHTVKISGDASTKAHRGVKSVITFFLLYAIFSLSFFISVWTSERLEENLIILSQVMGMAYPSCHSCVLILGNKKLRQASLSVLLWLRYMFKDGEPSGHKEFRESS

[19] = target: T2, Taste receptor type 2 member 8 (Homo sapiens); test: Antagonist activity at recombinant human TAS2R8 assessed as inhibition of andrographolide-induced intracellular calcium level at 1 uM preincubated for 60 secs followed by andrographolide addition using Fura-2AM dye by cell-based fluorescent microscopic analysis; type: functional; method in brief: as §1
[20] = Maternal toxicity in po dosed Sprague-Dawley rat administered via gavage during gestation period; type: ADME, organism-based; settings: female, in vivo

Activity [1]: 97%
Activity [2]: 98%
Activity [3]: 88%
Activity [4]: 59%
Activity [5]: 91%
Structure (SMILES): Cc1noc(C)c1Cn1cc(N2C(=O)N(Cc3cccc(O)c3)C(C)(C)C2=O)cn1

remaining at 24 h [6]: > 99%
remaining at 1 h [7]: > 99%
remaining at 24 h [8]: > 99%
pEC50 [9]: 3.82
pEC50 [10]: 4.40
Activity [1]: 119%
inhibition [11]: Active
remaining at 24 h [12]: > 99%
remaining at 0.5 min [13]: > 99%
Activity [2]: 106%
remaining at 24 h [14]: 20%
Activity [3]: 84%
Activity [4]: 92%
Activity [5]: 99%
Activity [17]: Active
Activity [18]: Active
inhibition [19]: Active
Structure (SMILES): Cc1noc(C)c1Cn1cc(N2C(=O)CN(Cc3cccc(O)c3)C2=O)cn1
Activity (Homo sapiens): inactive
NOAEL [15]: 1000 mg/kg
NOAEL at 2160 h [16]: 100 mg/kg
NOAEL [20]: 1000 mg/kg
